Some results are limits rather than exact numbers.

As usually defined, the IC50 is the concentration that inhibits the measured activity by half. The low end stands for inhibition by little substance, the high end for a need for much substance. As usually defined, the microsomal CLint is a measure of how fast metabolising enzymes remove a compound, apart from limits set by blood flow. As usually defined, the Ki is the equilibrium dissociation constant of an inhibitor or competing ligand from its target.

For series [1], the target named is T1, Cannabinoid receptor 1 (Homo sapiens, UniProt P21554). Nature of the series: Antagonist activity against human CB1 receptor. The format is functional.
A short description of series [2]: Intrinsic clearance in human gut microsomes in presence of NADPH. Format: ADME, Microsome. Summed up: (§1)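 Pooled human microsomes (gut or liver) at 0.5 mg protein/mL with 1 mM NADPH, pH 7.4 (P450 pathway). Compound loss followed by LC–MS/MS in duplicate time-course incubations; intrinsic clearance given per mg protein.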
Series [3] is described as follows: Intrinsic clearance in human gut microsomes in presence of UGT. Format: ADME, Microsome. Summed up: (§2)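 UGT pathway: human gut or liver microsomes at 0.5 mg protein/mL with 2 mM UDPGA, alamethicin and 1 mM MgCl2, pH 7.1. Compound depletion measured by LC–MS/MS in duplicate time-course incubations; intrinsic clearance expressed per mg protein.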
A short description of series [4]: Intrinsic clearance in human liver microsomes in presence of NADPH. The format is ADME, Microsome. An outline of the steps:
as §1
(Liver microsomes are vesicles of endoplasmic reticulum, rich in cytochrome P450 enzymes.)

A short description of series [5]: Intrinsic clearance in human liver microsomes in presence of UGT. Format: ADME, Microsome. Summed up:
as §2

The next series deals with Mus musculus. Kind of series: Inhibition of WIN55212-2-induced hypothermia in po dosed mouse assessed as change in rectal temperature administered 15 mins before WIN55212-2 challenge measured after 75 mins. Format: functional. As to conditions: read-out: ID50 (the source's name). Summed up: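 Antagonist or vehicle (5% mulgofen in saline, 10 mL/kg) given orally 75 min before rectal temperature reading. WIN 55,212-2 mesylate (10 mL/kg) given sc 60 min before the reading, at its time of maximal hypothermia. Metal probe with vaseline inserted about 1.5 cm; highest temperature stable for 10 s recorded. ID50 reported with confidence interval.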

Series [6] has as its target T1, Cannabinoid receptor 1. Kind of series: biochemical. Format: cell-based, CHO.
A further series deals with Cannabinoid receptor 2 (Homo sapiens, UniProt P34972). Kind of series: Displacement of [3H]CP55940 from human recombinant CB2 receptor expressed in Sf9 cells. Summed up:
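Competition binding against [3H]CP55,940 on membranes from Sf9 cells expressing recombinant human CB2 receptor; run at least in duplicate.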

T1 sequence (P21554 whole entry): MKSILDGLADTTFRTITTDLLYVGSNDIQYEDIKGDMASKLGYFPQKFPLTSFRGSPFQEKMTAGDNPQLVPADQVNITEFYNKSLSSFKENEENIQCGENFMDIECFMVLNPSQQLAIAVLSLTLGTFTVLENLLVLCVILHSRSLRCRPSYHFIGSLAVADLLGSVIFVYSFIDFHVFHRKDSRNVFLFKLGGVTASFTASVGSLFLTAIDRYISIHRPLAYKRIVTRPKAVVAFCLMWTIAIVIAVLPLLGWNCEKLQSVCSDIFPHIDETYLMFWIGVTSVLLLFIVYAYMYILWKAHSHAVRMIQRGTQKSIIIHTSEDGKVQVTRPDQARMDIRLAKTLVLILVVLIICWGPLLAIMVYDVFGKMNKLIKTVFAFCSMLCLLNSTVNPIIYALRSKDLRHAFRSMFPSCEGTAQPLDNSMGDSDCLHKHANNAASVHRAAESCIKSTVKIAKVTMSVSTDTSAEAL
Cannabinoid receptor 2, sequence (P34972 whole entry): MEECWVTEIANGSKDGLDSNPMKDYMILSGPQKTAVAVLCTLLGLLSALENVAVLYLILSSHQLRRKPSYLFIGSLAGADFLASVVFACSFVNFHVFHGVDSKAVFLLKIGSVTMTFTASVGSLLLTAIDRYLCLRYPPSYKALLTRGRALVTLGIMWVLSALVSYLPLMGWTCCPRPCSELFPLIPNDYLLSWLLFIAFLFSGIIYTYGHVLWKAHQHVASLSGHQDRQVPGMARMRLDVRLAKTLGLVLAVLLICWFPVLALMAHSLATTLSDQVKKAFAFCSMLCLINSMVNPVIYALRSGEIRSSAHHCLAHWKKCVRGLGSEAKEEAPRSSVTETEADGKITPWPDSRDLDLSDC

For `CC(C)(CO)CNC(=O)c1cc2cc(C#N)ccc2n1Cc1cc(Cl)cc(Cl)c1`, at Cannabinoid receptor 1 [1], the IC50 is 5.37 nM. Besides, the microsomal CLint in series [2] is under 6 µL/min/mg; in series [3], 98 µL/min/mg; in series [4], 103 µL/min/mg; in series [5], 22 µL/min/mg.
At Cannabinoid receptor 1 [1], `COc1ccc(Br)cc1Cn1c(C(=O)NCC(C)(C)CO)cc2cc(C#N)ccc21` had an IC50 of 0.776 nM. Also, the microsomal CLint in series [2] is under 6 µL/min/mg; in series [3], 94 µL/min/mg; in series [4], 104 µL/min/mg; in series [5] it was 23 µL/min/mg.
Taken in the same sequence, the figures for `COc1ccc(Br)cc1Cn1c(C(=O)NCCCO)cc2cc(C#N)ccc21` were 9.33 nM, under 6 µL/min/mg, under 6 µL/min/mg, 41 µL/min/mg and under 6 µL/min/mg.
Consider `CCOc1ccc(OC(F)(F)F)cc1Cn1c(C(=O)NCC(C)(C)CO)cc2cc(C#N)ccc21`, for which, on Cannabinoid receptor 1 [1], the IC50 is 8.32 nM. In addition, the microsomal CLint was under 6 µL/min/mg in series [2], 103 µL/min/mg in series [3], 103 µL/min/mg in series [4] and 20 µL/min/mg in series [5].
Consider `COc1ccc(C(C)(C)C)cc1Cn1c(C(=O)NCC2(CO)CC2)cc2cc(C#N)ccc21`, for which inhibition against Cannabinoid receptor 1 [1] was half-maximal at 1.48 nM (IC50). Moreover, the microsomal CLint was under 6 µL/min/mg in series [2], 26 µL/min/mg in series [3], 188 µL/min/mg in series [4] and under 6 µL/min/mg in series [5].
As to `CC(C)(O)CCNC(=O)c1cc2cc(C#N)ccc2n1Cc1cccc(OC(F)(F)F)c1`, in the series with Mus musculus, the ED50 is 9.67 µmol/kg. This molecule also showed a Ki at Cannabinoid receptor 1 [6] of 5.01 nM. On Cannabinoid receptor 1 [1], this molecule had an IC50 of 13.5 nM. The microsomal CLint in series [2] was under 6 µL/min/mg; in series [3], 9 µL/min/mg; in series [4], 9 µL/min/mg; in series [5], under 6 µL/min/mg.
With `COc1ccc(OC(F)(F)F)cc1Cn1c(C(=O)NCC(C)(C)O)cc2cc(C#N)ccc21`, the ED50 with Mus musculus is over 10 µmol/kg. The molecule also gave a Ki at Cannabinoid receptor 1 [6] of 5.5 nM. This molecule also showed a half-inhibitory concentration (IC50) against Cannabinoid receptor 1 [1] of 22.4 nM. Further, the microsomal CLint is under 6 µL/min/mg in series [2], 8 µL/min/mg in series [3], under 6 µL/min/mg in series [4] and under 6 µL/min/mg in series [5].
The molecule `Cc1ccc(C)c(Cn2c(C(=O)NCC(C)(C)CO)cc3cc(C#N)ccc32)c1` showed an IC50 on Cannabinoid receptor 1 [1] of 0.631 nM. Besides, the microsomal CLint is under 6 µL/min/mg in series [2], 124 µL/min/mg in series [3], 257 µL/min/mg in series [4] and 29 µL/min/mg in series [5].
With `N#Cc1ccc2c(c1)cc(C(=O)NCCC(O)(C(F)(F)F)C(F)(F)F)n2Cc1cccc(OC(F)(F)F)c1`, half-maximal inhibition against Cannabinoid receptor 1 [1] (IC50) required 6.03 nM. The microsomal CLint is under 6 µL/min/mg in series [2], under 6 µL/min/mg in series [3], 20 µL/min/mg in series [4] and 24 µL/min/mg in series [5].
The molecule `N#Cc1ccc2c(c1)cc(C(=O)NCCC1(O)CCC1)n2Cc1cccc(OC(F)(F)F)c1` had an IC50 at Cannabinoid receptor 1 [1] of 2.63 nM. For the same molecule, the microsomal CLint was under 6 µL/min/mg in series [2], under 6 µL/min/mg in series [3], 78 µL/min/mg in series [4] and under 6 µL/min/mg in series [5].
Regarding `CC(C)(CO)CNC(=O)c1cc2cc(C#N)ccc2n1Cc1cccc(OC(F)(F)F)c1`, the ED50 with Mus musculus was found to be 3.42 µmol/kg. Moreover, the Ki at Cannabinoid receptor 1 [6] was 0.794 nM; at Cannabinoid receptor 2, over 10000 nM. Also, the IC50 against Cannabinoid receptor 1 [1] is 1.82 nM. The microsomal CLint is under 6 µL/min/mg in series [2], 136 µL/min/mg in series [3], 62 µL/min/mg in series [4] and 20 µL/min/mg in series [5].
In turn, `Cc1ccc(C(F)(F)F)cc1Cn1c(C(=O)NCC(C)(C)CO)cc2cc(C#N)ccc21` showed an IC50 at Cannabinoid receptor 1 [1] of 0.513 nM. Moreover, the microsomal CLint was under 6 µL/min/mg in series [2], 102 µL/min/mg in series [3], 180 µL/min/mg in series [4] and 16 µL/min/mg in series [5].
With `CC(O)C1(CNC(=O)c2cc3cc(C#N)ccc3n2Cc2cccc(OC(F)(F)F)c2)CCCC1` (centres undefined), the IC50 against Cannabinoid receptor 1 [1] is 5.13 nM. In addition, the intrinsic metabolic clearance (microsomal CLint) in series [2] is 99 µL/min/mg; in series [3] it was under 6 µL/min/mg; in series [4], 505 µL/min/mg; in series [5] it was 9 µL/min/mg.
In the case of `COc1ccc(C(F)(F)F)cc1Cn1c(C(=O)NCC(C)(C)O)cc2cc(C#N)ccc21`, the ED50 with Mus musculus is over 10 µmol/kg. Besides, on Cannabinoid receptor 1 [6], the affinity corresponds to a Ki of 7.59 nM. Further, on Cannabinoid receptor 1 [1], the half-maximal inhibitory concentration (IC50) is 11.5 nM. For the same molecule, the microsomal CLint in series [2] is under 6 µL/min/mg; in series [3] it was under 6 µL/min/mg; in series [4] it was 7 µL/min/mg; in series [5], under 6 µL/min/mg.
On Cannabinoid receptor 1 [1], `Cc1ccc(Cl)cc1Cn1c(C(=O)NCC(C)(C)CO)cc2cc(C#N)ccc21` gave an IC50 of 0.575 nM. The microsomal CLint is under 6 µL/min/mg in series [2], 124 µL/min/mg in series [3], 119 µL/min/mg in series [4] and 23 µL/min/mg in series [5].
Taken in the same sequence, the figures for `CC(O)CCNC(=O)c1cc2cc(C#N)ccc2n1Cc1cccc(OC(F)(F)F)c1` (centres undefined) were 8.91 nM, under 6 µL/min/mg, under 6 µL/min/mg, 113 µL/min/mg and under 6 µL/min/mg.
As to `Cc1ccc(F)cc1Cn1c(C(=O)NCC2(CO)CCC2)cc2cc(C#N)ccc21`, at Cannabinoid receptor 1 [1], the IC50 was 4.9 nM. Besides, the intrinsic metabolic clearance (microsomal CLint) was under 6 µL/min/mg in series [2], 175 µL/min/mg in series [3], 190 µL/min/mg in series [4] and 49 µL/min/mg in series [5].
Take `Cc1c(C(=O)NN2CCCCC2)nn(-c2ccc(Cl)cc2Cl)c1-c1ccc(Cl)cc1` [RIMONABANT]: the ED50 in the series with Mus musculus came to 1.29 µmol/kg. Also, the microsomal CLint in series [2] is under 6 µL/min/mg; in series [3], under 6 µL/min/mg; in series [4], 69 µL/min/mg; in series [5] it was under 6 µL/min/mg.
`N#Cc1ccc2c(c1)cc(C(=O)NCCC(O)C(F)(F)F)n2Cc1cccc(OC(F)(F)F)c1` (centres undefined) had an IC50 at Cannabinoid receptor 1 [1] of 8.13 nM. Further, the microsomal CLint in series [2] is 26 µL/min/mg; in series [3], under 6 µL/min/mg; in series [4], 59 µL/min/mg; in series [5], 31 µL/min/mg.
In the same order, the values of `COc1ccc(C(F)(F)F)cc1Cn1c(C(=O)NCC2(CO)CC2)cc2cc(C#N)ccc21` are 1.32 nM, under 6 µL/min/mg, 49 µL/min/mg, 155 µL/min/mg and 7 µL/min/mg.
Regarding `COc1ccc(OC(F)(F)F)cc1Cn1c(C(=O)NCC2(CO)CC2)cc2cc(C#N)ccc21`, at Cannabinoid receptor 1 [1], half-maximal inhibition (IC50) required 5.13 nM. The microsomal CLint in series [2] is under 6 µL/min/mg; in series [3] it was 51 µL/min/mg; in series [4] it was 139 µL/min/mg; in series [5], 18 µL/min/mg.
In the same order, the values of `CCCOc1cccc(Cn2c(C(=O)NCC(C)(C)CO)cc3cc(C#N)ccc32)c1` are 1.55 nM, 13 µL/min/mg, 45 µL/min/mg, 156 µL/min/mg and 10 µL/min/mg.
At Cannabinoid receptor 1 [1], `COc1ccc(C)cc1Cn1c(C(=O)NCC(C)(C)CO)cc2cc(C#N)ccc21` gave an IC50 of 0.759 nM. Also, the intrinsic clearance (microsomal CLint) in series [2] was under 6 µL/min/mg; in series [3], 64 µL/min/mg; in series [4] it was 191 µL/min/mg; in series [5] it was 23 µL/min/mg.
Taken in the same sequence, the figures for `COc1ccc(C(F)(F)F)cc1Cn1c(C(=O)NCCC2(O)CCC2)cc2cc(C#N)ccc21` were 1.48 nM, under 6 µL/min/mg, under 6 µL/min/mg, 88 µL/min/mg and under 6 µL/min/mg.
On Cannabinoid receptor 1 [1], `COc1ccc(Cl)cc1Cn1c(C(=O)NCC2(CO)CCC2)cc2cc(C#N)ccc21` had an IC50 of 2.57 nM. Further, the microsomal CLint in series [2] is under 6 µL/min/mg; in series [3], 179 µL/min/mg; in series [4] it was 196 µL/min/mg; in series [5], 34 µL/min/mg.
As for `COc1ccc(Cl)cc1Cn1c(C(=O)NCC(C)(C)CO)cc2cc(C#N)ccc21`, it took 2 nM to reach half-maximal inhibition against Cannabinoid receptor 1 [1] (IC50). For the same molecule, the microsomal CLint in series [2] is under 6 µL/min/mg; in series [3] it was 63 µL/min/mg; in series [4], 83 µL/min/mg; in series [5], 10 µL/min/mg.

Values taken from ChEMBL document CHEMBL1759935, “Pharmacokinetic optimisation of novel indole-2-carboxamide cannabinoid CB1 antagonists” (Bioorg Med Chem Lett, 2011).
